Assay results reported in ChEMBL document CHEMBL5303300, “EUbOPEN Chemogenomics Library - Multiplex” (2023).
Values joined by “and” are separate entries in the source; they are usually repeats but may differ in a detail not shown here. Equal entries are not always repeated.

Tested on: U2OS
Assay: Multiplex assay against U2OS
Format: toxicity, cell-based
Settings: human, number of replicates 2
Outline: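 Live cells carried four stains from seeding: Hoechst33342, BioTracker Green Microtubule Cytoskeleton Dye, MitoTracker Red and Annexin V Alexa Fluor 680. They were imaged on a CQ1 microscope at 37°C and 5% CO2 after compound addition. Using CellPathfinder machine-learning gating, cells were split into Hoechst high-intensity objects or normal cells, normal cells into healthy, pyknosed or fragmented nuclei, and pyknosed cells into mitotic or apoptotic; tubulin, mitochondrial-mass and membrane-permeability phenotypes are per cents of healthy-nucleus cells.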

[1] = 12 h, 1 µM, compound concentration 1 uM
[2] = 12 h, 10 µM, compound concentration 10 uM
[3] = 24 h, 1 µM, compound concentration 1 uM
[4] = 24 h, 10 µM, compound concentration 10 uM
[5] = 48 h, 1 µM, compound concentration 1 uM
[6] = 48 h, 10 µM, compound concentration 10 uM

## COc1cc(Br)c(S(=O)(=O)Nc2ccc(C(F)(F)F)c(O[C@@H]3CCN(C)C3)c2)cc1OC
[1]
  Population Fragmented Nuclei (%): 10% and 4%
  Population Healthy Nuclei (%): 80% and 88%
  Population Hoechst High Intensity Objects (%): 0%
  Population Membrane Permeable-Phenotype (%): 4% and 0%
  Population Mitochondria Different-Phenotype (%): 0%
  Population Mitotic Cells (%): 100% and 46%
  Population Normal (%): 100%
  Population Pyknosed Nuclei (%): 10% and 7%
  Population Tubulin-Different-Phenotype (%): 66% and 89%
[2]
  Population Apoptotic (%): 60% and 78%
  Population Healthy Nuclei (%): 67% and 85%
  Population Hoechst High Intensity Objects (%): 0%
  Population Membrane Permeable-Phenotype (%): 4% and 0%
  Population Mitochondria Different-Phenotype (%): 4% and 0%
  Population Mitotic Cells (%): 40% and 21%
  Population Normal (%): 100%
  Population Pyknosed Nuclei (%): 16% and 10%
  Population Tubulin-Different-Phenotype (%): 66% and 59%
[3]
  Population Apoptotic (%): 66% and 47%
  Population Fragmented Nuclei (%): 7% and 3%
  Population Healthy Nuclei (%): 85% and 88%
  Population Hoechst High Intensity Objects (%): 0%
  Population Membrane Permeable-Phenotype (%): 0% and 3%
  Population Mitochondria Different-Phenotype (%): 0%
  Population Mitotic Cells (%): 33% and 52%
  Population Normal (%): 100%
  Population Pyknosed Nuclei (%): 7%
  Population Tubulin-Different-Phenotype (%): 77% and 87%
[4]
  Population Fragmented Nuclei (%): 8% and 2%
  Population Healthy Nuclei (%): 75% and 85%
  Population Hoechst High Intensity Objects (%): 0%
  Population Membrane Permeable-Phenotype (%): 0% and 2%
  Population Mitochondria Different-Phenotype (%): 3% and 2%
  Population Mitotic Cells (%): 83% and 48%
  Population Normal (%): 100%
  Population Pyknosed Nuclei (%): 16% and 11%
  Population Tubulin-Different-Phenotype (%): 70% and 74%
[5]
  Population Apoptotic (%): 30% and 51%
  Population Healthy Nuclei (%): 69% and 89%
  Population Hoechst High Intensity Objects (%): 0%
  Population Membrane Permeable-Phenotype (%): 0% and 1%
  Population Mitochondria Different-Phenotype (%): 0%
  Population Mitotic Cells (%): 69% and 48%
  Population Normal (%): 100% and 99%
  Population Pyknosed Nuclei (%): 14% and 7%
  Population Tubulin-Different-Phenotype (%): 79% and 91%
[6]
  Population Apoptotic (%): 57% and 61%
  Population Fragmented Nuclei (%): 9% and 1%
  Population Healthy Nuclei (%): 79% and 91%
  Population Hoechst High Intensity Objects (%): 0%
  Population Membrane Permeable-Phenotype (%): 9% and 1%
  Population Mitochondria Different-Phenotype (%): 5% and 0%
  Population Mitotic Cells (%): 42% and 38%
  Population Normal (%): 100%
  Population Pyknosed Nuclei (%): 10% and 6%
  Population Tubulin-Different-Phenotype (%): 92% and 81%

## CN(C)[C@H]1CC[C@H](Nc2ncc3ncnc(Nc4ccc(F)c(Cl)c4)c3n2)CC1
[1]
  Population Fragmented Nuclei (%): 46% and 17%
  Population Healthy Nuclei (%): 42% and 68%
  Population Hoechst High Intensity Objects (%): 0%
  Population Membrane Permeable-Phenotype (%): 4% and 1%
  Population Mitochondria Different-Phenotype (%): 4% and 1%
  Population Mitotic Cells (%): 100% and 64%
  Population Normal (%): 100% and 99%
  Population Pyknosed Nuclei (%): 10% and 14%
  Population Tubulin-Different-Phenotype (%): 76% and 89%
[2]
  Population Apoptotic (%): 6% and 13%
  Population Fragmented Nuclei (%): 38% and 27%
  Population Healthy Nuclei (%): 36%
  Population Hoechst High Intensity Objects (%): 9% and 11%
  Population Membrane Permeable-Phenotype (%): 7% and 2%
  Population Mitochondria Different-Phenotype (%): 6% and 1%
  Population Mitotic Cells (%): 93% and 86%
  Population Normal (%): 90% and 88%
  Population Pyknosed Nuclei (%): 25% and 35%
  Population Tubulin-Different-Phenotype (%): 50% and 81%
  Total Cell Count: 197 and 472
[3]
  Population Apoptotic (%): 16% and 47%
  Population Healthy Nuclei (%): 43% and 76%
  Population Hoechst High Intensity Objects (%): 0%
  Population Membrane Permeable-Phenotype (%): 0% and 3%
  Population Mitochondria Different-Phenotype (%): 0% and 1%
  Population Mitotic Cells (%): 83% and 52%
  Population Normal (%): 100% and 99%
  Population Pyknosed Nuclei (%): 9% and 11%
  Population Tubulin-Different-Phenotype (%): 75% and 92%
[4]
  Population Apoptotic (%): 17% and 10%
  Population Fragmented Nuclei (%): 40% and 25%
  Population Healthy Nuclei (%): 33% and 40%
  Population Hoechst High Intensity Objects (%): 14% and 9%
  Population Membrane Permeable-Phenotype (%): 8% and 2%
  Population Mitochondria Different-Phenotype (%): 2% and 0%
  Population Mitotic Cells (%): 82% and 89%
  Population Normal (%): 85% and 90%
  Population Pyknosed Nuclei (%): 26% and 33%
  Population Tubulin-Different-Phenotype (%): 61% and 82%
[5]
  Population Apoptotic (%): 75% and 60%
  Population Healthy Nuclei (%): 39% and 76%
  Population Hoechst High Intensity Objects (%): 0%
  Population Membrane Permeable-Phenotype (%): 3% and 1%
  Population Mitochondria Different-Phenotype (%): 0% and 1%
  Population Mitotic Cells (%): 25% and 39%
  Population Normal (%): 100% and 99%
  Population Pyknosed Nuclei (%): 5% and 8%
  Population Tubulin-Different-Phenotype (%): 71% and 89%
[6]
  Population Apoptotic (%): 18% and 14%
  Population Fragmented Nuclei (%): 36% and 26%
  Population Healthy Nuclei (%): 38% and 47%
  Population Hoechst High Intensity Objects (%): 13% and 10%
  Population Membrane Permeable-Phenotype (%): 9% and 1%
  Population Mitochondria Different-Phenotype (%): 4% and 0%
  Population Mitotic Cells (%): 81% and 85%
  Population Normal (%): 86% and 89%
  Population Pyknosed Nuclei (%): 25%
  Population Tubulin-Different-Phenotype (%): 53% and 79%

## CS(=O)(=O)c1ccc(C(=O)Nc2cc(F)cc(COc3ccc(Br)cc3CN3CC[C@H](O)C3)c2)c(Cl)c1.O=CO
[1]
  Population Healthy Nuclei (%): 64% and 82%
  Population Hoechst High Intensity Objects (%): 0%
  Population Mitotic Cells (%): 20% and 12%
  Population Pyknosed Nuclei (%): 8% and 13%
[2]
  Population Healthy Nuclei (%): 31% and 70%
  Population Hoechst High Intensity Objects (%): 0%
  Population Mitotic Cells (%): 44% and 57%
  Population Pyknosed Nuclei (%): 21% and 25%
[3]
  Population Healthy Nuclei (%): 82% and 53%
  Population Hoechst High Intensity Objects (%): 0%
  Population Mitotic Cells (%): 21% and 46%
  Population Pyknosed Nuclei (%): 15% and 20%
[4]
  Population Healthy Nuclei (%): 32% and 68%
  Population Hoechst High Intensity Objects (%): 0%
  Population Mitotic Cells (%): 20% and 26%
  Population Pyknosed Nuclei (%): 25% and 28%
[5]
  Population Healthy Nuclei (%): 57% and 85%
  Population Hoechst High Intensity Objects (%): 0%
  Population Mitotic Cells (%): 11% and 15%
  Population Pyknosed Nuclei (%): 18%
[6]
  Population Healthy Nuclei (%): 19% and 52%
  Population Hoechst High Intensity Objects (%): 0%
  Population Mitotic Cells (%): 12% and 9%
  Population Pyknosed Nuclei (%): 44% and 38%

## CS(=O)(=O)c1ccc(C(=O)Nc2cccc(COc3ccc(Br)cc3CN3CC[C@H](O)C3)c2)cc1.O=CO
[1]
  Population Apoptotic (%): 100% and 72%
  Population Fragmented Nuclei (%): 8% and 2%
  Population Healthy Nuclei (%): 84% and 83%
  Population Hoechst High Intensity Objects (%): 0%
  Population Normal (%): 100%
[2]
  Population Apoptotic (%): 100% and 70%
  Population Healthy Nuclei (%): 68% and 78%
  Population Hoechst High Intensity Objects (%): 0%
  Population Normal (%): 100% and 99%
[3]
  Population Apoptotic (%): 50%
  Population Fragmented Nuclei (%): 4% and 3%
  Population Healthy Nuclei (%): 85% and 86%
  Population Hoechst High Intensity Objects (%): 0%
  Population Mitotic Cells (%): 50% and 31%
  Population Normal (%): 100% and 99%
[4]
  Population Apoptotic (%): 88% and 75%
  Population Healthy Nuclei (%): 58% and 73%
  Population Hoechst High Intensity Objects (%): 0%
  Population Mitotic Cells (%): 11% and 24%
  Population Normal (%): 100%
[5]
  Population Apoptotic (%): 54% and 76%
  Population Fragmented Nuclei (%): 4% and 1%
  Population Healthy Nuclei (%): 84% and 89%
  Population Hoechst High Intensity Objects (%): 0%
  Population Mitotic Cells (%): 45% and 23%
  Population Normal (%): 100% and 99%
[6]
  Population Apoptotic (%): 75% and 80%
  Population Healthy Nuclei (%): 54% and 69%
  Population Hoechst High Intensity Objects (%): 0%
  Population Mitotic Cells (%): 25% and 19%
  Population Normal (%): 100% and 99%

## CS(=O)(=O)c1ccc(C(=O)Nc2cccc(COc3ccc(Br)cc3CN3CCC[C@H](O)C3)c2)c(Cl)c1.O=CO
[1]
  Population Healthy Nuclei (%): 84% and 83%
  Population Hoechst High Intensity Objects (%): 0%
  Population Pyknosed Nuclei (%): 15%
[2]
  Population Apoptotic (%): 66% and 52%
  Population Healthy Nuclei (%): 69% and 75%
  Population Hoechst High Intensity Objects (%): 0%
  Population Pyknosed Nuclei (%): 15% and 18%
[3]
  Population Healthy Nuclei (%): 74% and 83%
  Population Hoechst High Intensity Objects (%): 0%
[4]
  Population Apoptotic (%): 90%
  Population Healthy Nuclei (%): 65% and 70%
  Population Hoechst High Intensity Objects (%): 0%
[5]
  Population Apoptotic (%): 77% and 76%
  Population Healthy Nuclei (%): 53% and 83%
  Population Hoechst High Intensity Objects (%): 0%
  Population Pyknosed Nuclei (%): 19%
[6]
  Population Apoptotic (%): 93% and 86%
  Population Healthy Nuclei (%): 43% and 57%
  Population Hoechst High Intensity Objects (%): 0%
  Population Pyknosed Nuclei (%): 34% and 29%

## Cc1onc(-c2ccccc2Cl)c1C(=O)N(C)c1ccc(Cl)cc1
[1]
  Population Apoptotic (%): 60% and 64%
  Population Healthy Nuclei (%): 57% and 80%
  Population Hoechst High Intensity Objects (%): 0%
  Population Mitochondria Different-Phenotype (%): 20% and 0%
  Population Mitotic Cells (%): 40% and 35%
  Population Normal (%): 100%
  Population Pyknosed Nuclei (%): 14% and 17%
  Population Tubulin-Different-Phenotype (%): 65% and 85%
[2]
  Population Apoptotic (%): 33% and 73%
  Population Healthy Nuclei (%): 52% and 83%
  Population Hoechst High Intensity Objects (%): 0%
  Population Membrane Permeable-Phenotype (%): 0% and 4%
  Population Mitochondria Different-Phenotype (%): 0%
  Population Mitotic Cells (%): 66% and 26%
  Population Normal (%): 100%
  Population Pyknosed Nuclei (%): 13% and 12%
  Population Tubulin-Different-Phenotype (%): 88% and 70%
[3]
  Population Apoptotic (%): 50% and 45%
  Population Healthy Nuclei (%): 72% and 85%
  Population Hoechst High Intensity Objects (%): 0%
  Population Mitochondria Different-Phenotype (%): 13% and 0%
  Population Mitotic Cells (%): 50% and 54%
  Population Normal (%): 100% and 99%
  Population Pyknosed Nuclei (%): 10% and 12%
  Population Tubulin-Different-Phenotype (%): 68% and 86%
[4]
  Population Apoptotic (%): 22% and 41%
  Population Healthy Nuclei (%): 67% and 85%
  Population Hoechst High Intensity Objects (%): 0%
  Population Membrane Permeable-Phenotype (%): 3%
  Population Mitochondria Different-Phenotype (%): 1%
  Population Mitotic Cells (%): 77% and 58%
  Population Normal (%): 100%
  Population Pyknosed Nuclei (%): 9% and 10%
  Population Tubulin-Different-Phenotype (%): 77% and 73%
[5]
  Population Apoptotic (%): 60% and 56%
  Population Healthy Nuclei (%): 75% and 91%
  Population Hoechst High Intensity Objects (%): 0%
  Population Membrane Permeable-Phenotype (%): 8% and 2%
  Population Mitochondria Different-Phenotype (%): 3% and 0%
  Population Mitotic Cells (%): 40% and 43%
  Population Normal (%): 100% and 99%
  Population Pyknosed Nuclei (%): 6%
  Population Tubulin-Different-Phenotype (%): 74% and 88%
[6]
  Population Apoptotic (%): 30% and 56%
  Population Healthy Nuclei (%): 76% and 89%
  Population Hoechst High Intensity Objects (%): 0%
  Population Membrane Permeable-Phenotype (%): 0% and 1%
  Population Mitochondria Different-Phenotype (%): 0% and 2%
  Population Mitotic Cells (%): 70% and 43%
  Population Normal (%): 100%
  Population Pyknosed Nuclei (%): 7% and 9%
  Population Tubulin-Different-Phenotype (%): 88% and 82%
